# Reference: ChEMBL document CHEMBL1649147, “Antistaphylococcal activity of dihydrophthalazine antifolates, a family of novel antibacterial drugs” (2009)
# How the values were obtained:
# Assay type in all cases: functional
# [1] = test system: Staphylococcus epidermidis; test: Antibacterial activity against coagulase-negative Staphylococcus epidermidis 225 assessed as change in MIC by agar dilution method after serial passages in the absence of antibiotic relative to control
# Method in brief: (§1)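 After drug-selective serial passage, selected clones were passaged 10 times in antibiotic-free MHB. MICs were then redetermined, and the change is expressed as log2 dilution steps.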
# [2] = test system: Staphylococcus epidermidis; test: Antibacterial activity against coagulase-negative Staphylococcus epidermidis 057 after 10 passages in MBH without antibiotic by agar dilution method; method in brief: as §1
# [3] = test system: Staphylococcus epidermidis; test: Antibacterial activity against coagulase-negative Staphylococcus epidermidis 051 after 10 passages in MBH without antibiotic by agar dilution method; method in brief: as §1
# Staphylococcus aureus [4] = test: Antibacterial activity against methicillin-susceptible, vancomycin-intermediate Staphylococcus aureus 505 after 50 passages by agar dilution method
# Method in brief: (§2)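 Daily serial passage for up to 50 days at 35°C for 24 h in 1 ml MHB. […] Each transfer used 10 µl from the tube nearest the MIC (1–2 dilutions below) with the same turbidity as the drug-free control. […] MICs were measured by agar dilution, with changes given as log2 steps.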
# Staphylococcus aureus [5] = test: Antibacterial activity against Tmp-resistant Staphylococcus aureus by agar dilution method
# Method in brief: (§3)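 MICs by agar dilution on Mueller-Hinton agar following CLSI guidelines. S. aureus ATCC 29213 and E. faecalis ATCC 29212 were run as quality controls with each set, and test-strain MICs were kept only if control MICs fell within acceptable ranges.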
# [6] = test system: Staphylococcus epidermidis; test: Antibacterial activity against methicillin-resistant, vancomycin-intermediate coagulase-negative Staphylococcus epidermidis 225 after 36 passages by agar dilution method; method in brief: as §2
# Staphylococcus aureus [7] = test: Antibacterial activity against methicillin-resistant Staphylococcus aureus 145 by broth macrodilution method
# [8] = test system: Staphylococcus epidermidis; test: Antibacterial activity against methicillin-resistant coagulase-negative Staphylococcus epidermidis 197 after 50 passages by agar dilution method
# Method in brief: (§4)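 Daily serial passage for up to 50 days at 35°C for 24 h in 1 ml MHB. Each transfer used 10 µl from the tube nearest the MIC (1–2 dilutions below) with the same turbidity as the drug-free control. MICs were measured by agar dilution, with changes given as log2 steps.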
# Staphylococcus aureus [9] = test: Antibacterial activity against vancomycin-resistant Staphylococcus aureus VRS1 assessed as change in MIC by agar dilution method after serial passages in the absence of antibiotic relative to control
# Method in brief: (§5)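 Clones from the end of drug passage were transferred 10 times in MHB without antibiotic, then retested by agar dilution. MIC change is expressed as log2 dilution steps.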
# [10] = test system: Staphylococcus epidermidis; test: Antibacterial activity against coagulase-negative Staphylococcus epidermidis 057 assessed as change in MIC by agar dilution method after serial passages in the absence of antibiotic relative to control; method in brief: as §1
# Staphylococcus aureus [11] = test: Antibacterial activity against Staphylococcus aureus 145 after 50 passages by agar dilution method
# Method in brief: (§6)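 Serial passage under drug. Inoculum was ~1 × 10^6 CFU/ml from overnight MHA growth, in 1 ml MHB at 35°C for 24 h. Drug ranged from 4 log2 steps above to 3 log2 steps below the MIC. […] MIC change is given as log2 steps.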
# Staphylococcus aureus [12] = test: Antibacterial activity against methicillin-resistant Staphylococcus aureus ATCC 43300 after 50 passages by agar dilution method; settings: ATCC43300; method in brief: as §6
# Staphylococcus aureus [13] = test: Antibacterial activity against vancomycin-resistant Staphylococcus aureus VRS1 after 25 passages by agar dilution method; method in brief: as §2
# [14] = test system: Staphylococcus epidermidis; test: Antibacterial activity against methicillin-susceptible coagulase-negative Staphylococcus epidermidis 051 after 50 passages by agar dilution method; method in brief: as §4
# [15] = test system: Staphylococcus epidermidis; test: Antibacterial activity against methicillin-resistant, Linezolid non-susceptible coagulase-negative Staphylococcus epidermidis 345 after 50 passages by agar dilution method; method in brief: as §4
# [16] = test system: Staphylococcus epidermidis; test: Antibacterial activity against coagulase-negative Staphylococcus epidermidis 057 by agar dilution method
# Method in brief: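 Agar dilution MIC determined on Mueller-Hinton agar following CLSI guidelines. S. aureus ATCC 29213 and Enterococcus faecalis ATCC 29212 were run as quality controls with each set, and test MICs were accepted only when the control MICs fell within acceptable ranges. Test organism was a coagulase-negative S. epidermidis strain.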
# [17] = test system: Staphylococcus epidermidis; test: Antibacterial activity against methicillin-resistant, vancomycin-intermediate coagulase-negative Staphylococcus epidermidis 225 by agar dilution method
# Method in brief: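 Agar dilution on Mueller-Hinton agar per CLSI guidelines. S. aureus ATCC 29213 and E. faecalis ATCC 29212 were run with each set, and test MICs were accepted only when the control strains fell within acceptable ranges.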
# [18] = test system: Staphylococcus epidermidis; test: Antibacterial activity against coagulase-negative Staphylococcus epidermidis 345 after 50 passages by agar dilution method; method in brief: as §6
# [19] = test system: Staphylococcus epidermidis; test: Antibacterial activity against coagulase-negative Staphylococcus epidermidis 225 by agar dilution method; method in brief: as §3
# [20] = test system: Staphylococcus epidermidis; test: Antibacterial activity against coagulase-negative Staphylococcus epidermidis 051 after 50 passages by agar dilution method; method in brief: as §6
# Staphylococcus aureus [21] = test: Antibacterial activity against vancomycin-resistant Staphylococcus aureus VRS1 after 10 passages in MHB without antibiotic by agar dilution method; method in brief: as §5
# Staphylococcus aureus [22] = test: Antibacterial activity against Tmp-susceptible coagulase-negative Staphylococcus aureus by agar dilution method; method in brief: as §3
# [23] = test system: Staphylococcus epidermidis; test: Antibacterial activity against coagulase-negative Staphylococcus epidermidis 225 after 36 passages by agar dilution method; method in brief: as §6
# [24] = test system: Staphylococcus epidermidis; test: Antibacterial activity against coagulase-negative Staphylococcus epidermidis 225 assessed as change in MIC by agar dilution method after serial passages in presence of antibiotic relative to control; method in brief: as §6
# Staphylococcus aureus [25] = test: Antibacterial activity against Staphylococcus aureus 145 after 10 passages in MHB without antibiotic by agar dilution method; method in brief: as §1
# [26] = test system: Staphylococcus epidermidis; test: Antibacterial activity against coagulase-negative Staphylococcus epidermidis 057 after 23 passages by agar dilution method; method in brief: as §6
# Staphylococcus aureus [27] = test: Antibacterial activity against Staphylococcus aureus 145 after 37 passages by agar dilution method; method in brief: as §6
# [28] = test system: Staphylococcus epidermidis; test: Antibacterial activity against methicillin-susceptible coagulase-negative Staphylococcus epidermidis 057 after 50 passages by agar dilution method; method in brief: as §4
# [29] = test system: Staphylococcus epidermidis; test: Antibacterial activity against coagulase-negative Staphylococcus epidermidis 225 after 50 passages by agar dilution method; method in brief: as §6
# Staphylococcus aureus [30] = test: Antibacterial activity against methicillin-resistant Staphylococcus aureus 145 after 37 passages by agar dilution method; method in brief: as §6
# [31] = test system: Staphylococcus epidermidis; test: Antibacterial activity against methicillin-resistant, vancomycin-intermediate coagulase-negative Staphylococcus epidermidis 225 after 50 passages by agar dilution method; method in brief: as §2
# Staphylococcus aureus [32] = test: Antibacterial activity against methicillin-resistant and vancomycin-resistant Staphylococcus aureus VRS1 after 15 passages by agar dilution method; method in brief: as §2
# [33] = test system: Staphylococcus epidermidis; test: Antibacterial activity against coagulase-negative Staphylococcus epidermidis 225 after 38 passages by agar dilution method; method in brief: as §6
# [34] = test system: Staphylococcus epidermidis; test: Antibacterial activity against methicillin-susceptible coagulase-negative Staphylococcus epidermidis 051 after 38 passages by agar dilution method; method in brief: as §2
# [35] = test system: Staphylococcus epidermidis; test: Antibacterial activity against coagulase-negative Staphylococcus epidermidis 051 after 38 passages by agar dilution method; method in brief: as §6
# Staphylococcus aureus [36] = test: Antibacterial activity against Staphylococcus aureus 145 after 47 passages by agar dilution method; method in brief: as §6
# Staphylococcus aureus [37] = test: Antibacterial activity against methicillin-resistant and vancomycin-resistant Staphylococcus aureus VRS1 after 20 passages by agar dilution method; method in brief: as §2
# [38] = test system: Staphylococcus epidermidis; test: Antibacterial activity against methicillin-resistant, vancomycin-intermediate coagulase-negative Staphylococcus epidermidis 225 after 38 passages by agar dilution method; method in brief: as §2
# [39] = test system: Staphylococcus epidermidis; test: Antibacterial activity against coagulase-negative Staphylococcus epidermidis 057 after 15 passages by agar dilution method; method in brief: as §6
# Staphylococcus aureus [40] = test: Antibacterial activity against vancomycin-resistant Staphylococcus aureus VRS1 after 20 passages by agar dilution method; method in brief: as §2
SMILES,fold change (FC) [1],MIC [2],MIC [3],MIC (Staphylococcus aureus [4]),MIC50 (Staphylococcus aureus [5]),MIC90 (Staphylococcus aureus [5]),MIC (Staphylococcus aureus [7]),MIC [8],fold change (FC) (Staphylococcus aureus [9]),fold change (FC) [10],MIC (Staphylococcus aureus [12]),MIC [14],MIC [15],MIC [16],MIC [17],MIC [19],MIC (Staphylococcus aureus [21]),MIC (Staphylococcus aureus [22]),fold change (FC) [24],MIC (Staphylococcus aureus [25]),further results
COc1cc(Cc2cnc(N)nc2N)cc(/C=C/C(=O)N2N=Cc3ccccc3C2c2cnc(N3CCOCC3)nc2)c1OC (stereo unspecified),-7,128 µg/mL,1 µg/mL,2 µg/mL,0.25 µg/mL,0.5 µg/mL,0.25 µg/mL,1 µg/mL,0,-1,2 µg/mL,64 µg/mL,4 µg/mL,8 µg/mL,0.25 µg/mL,0.25 µg/mL,> 128 µg/mL,≤ 0.008 µg/mL,10,128 µg/mL,MIC [6]: > 128 µg/mL; MIC (Staphylococcus aureus [11]): 128 µg/mL; MIC (Staphylococcus aureus [13]): > 128 µg/mL; MIC [18]: 4 µg/mL; MIC [20]: 64 µg/mL; MIC [23]: > 128 µg/mL; MIC [26]: > 128 µg/mL
COc1ncc(C2c3ccccc3C=NN2C(=O)/C=C/c2cc(Cc3cnc(N)nc3N)cc(OC)c2OC)cn1 (stereo unspecified),-4,128 µg/mL,16 µg/mL,1 µg/mL,0.25 µg/mL,0.5 µg/mL,0.25 µg/mL,1 µg/mL,-1,0,4 µg/mL,64 µg/mL,16 µg/mL,8 µg/mL,0.25 µg/mL,0.25 µg/mL,128 µg/mL,≤ 0.008 µg/mL,9,16 µg/mL,MIC (Staphylococcus aureus [27]): > 128 µg/mL; MIC [28]: 128 µg/mL; MIC [29]: 128 µg/mL; MIC (Staphylococcus aureus [30]): > 128 µg/mL; MIC [31]: 128 µg/mL; MIC [18]: 16 µg/mL; MIC [20]: 64 µg/mL; MIC (Staphylococcus aureus [32]): > 128 µg/mL
COc1cc(Cc2cnc(N)nc2N)cc(/C=C/C(=O)N2N=Cc3ccccc3C2c2cnc(N(C)C)nc2)c1OC (stereo unspecified),-7,128 µg/mL,4 µg/mL,8 µg/mL,0.25 µg/mL,0.5 µg/mL,0.25 µg/mL,0.125 µg/mL,0,-1,1 µg/mL,–,–,8 µg/mL,0.25 µg/mL,0.25 µg/mL,> 128 µg/mL,≤ 0.008 µg/mL,10,> 128 µg/mL,MIC [33]: > 128 µg/mL; MIC [34]: > 128 µg/mL; MIC [35]: > 128 µg/mL; MIC (Staphylococcus aureus [36]): > 128 µg/mL; MIC (Staphylococcus aureus [37]): > 128 µg/mL; MIC [38]: > 128 µg/mL; MIC [39]: > 128 µg/mL; MIC (Staphylococcus aureus [40]): > 128 µg/mL
